For one experiment, the target named is Mu-type opioid receptor (Rattus norvegicus, UniProt P33535). Kind of experiment: Binding affinity at Opioid receptor mu 1 in rat brain membrane was determined by using curve-fitting ligands ([3H]DHM, [3H]DADL, [3H]DSLET, [3H]EKC). Type of experiment: cell membranes. The gist of the method:
(§1)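 Rat brain membranes in Tris pH 7.7, preincubated 1 h at 37 °C to strip endogenous opioids. 12 mg tissue per tube with tritiated ligand plus competitor, 1 h at 25 °C, then filtered. Nonspecific binding defined with 1.0 μM unlabeled form of the tracer. Each curve run twice at two tracer concentrations. Affinities from simultaneous LIGAND curve-fitting.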

The target of experiment [1] is Kappa-type opioid receptor (Cavia porcellus, UniProt P41144). As to the kind of experiment: Binding affinity at Opioid receptor kappa 1 in guinea pig brain membrane determined by using [3H]U-69593 as radioligand. Format: cell membranes. The gist of the method: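 Guinea pig brain membranes prepared as for the rat assay (Tris pH 7.7, 1 h 37 °C preincubation). Displacement of [3H]U69,593 over 1 h at 25 °C, then filtered. Nonspecific binding with 1.0 μM unlabeled U69,593. Curves repeated twice at two tracer concentrations. Values by LIGAND analysis.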

For experiment [2], the target named is Delta-type opioid receptor (Rattus norvegicus, UniProt P33533). As to the kind of experiment: Binding affinity at Opioid receptor delta 1 in rat brain membrane was determined by using curve -fitting LIGAND([3H]DHM, [3H]DADL, [3H]DSLET, [3H]EKC). Format: cell membranes. The method in brief:
as §1

Experiment [3] has as its system Mus musculus. Kind of experiment: Effective dose to show narcotic analgesic activity was evaluated in mouse tail-flick test when administered subcutaneously. To be noted: sc. Type of experiment: functional. The method in brief:
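Male Swiss-Webster mice (21-28 g), pretested twice; heat lamp set for a 2-4 s baseline flick with a 6.5 s cut-off. Three doses, 10 mice/dose, given sc. Latency read at 10-60 min. % of maximum possible increase taken at peak effect. ED50 with 95% CL from a log-dose probit plot (Litchfield–Wilcoxon).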
A general note: Thermal pain tests record how soon the animal reacts.

Experiment [4] concerns Mus musculus. As to the kind of experiment: Antagonistic activity to show narcotic effect induced by subcutaneous administration of 21.08 umol/kg of morphine in mouse tail-flick test. Type of experiment: functional. The method in brief:
(§2)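 Male Swiss-Webster mice. Tail-flick latency read at 10, 20, 30, 45 and 60 min. % antagonism = 100 − (% agonism with morphine)/0.80, taken at peak effect. AD50 with 95% CL by Litchfield–Wilcoxon from the log-dose plot.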

Experiment [5] concerns Mus musculus. Kind of experiment: Antagonistic activity to show narcotic effect induced by subcutaneous administration of 21.08 umol/Kg of morphine in mouse tail-flick test; NA=No antagonism. Format: functional, organism-based. The method in brief: as §2

Activity calls are given as the source filed them.

The Kd is a measure of binding affinity in units of concentration. Lower therefore signals tighter binding. As a reminder, the ED50 is the midpoint of the dose-response relation. A higher ED50 goes with weaker potency.

Sequence of Kappa-type opioid receptor (P41144 whole entry): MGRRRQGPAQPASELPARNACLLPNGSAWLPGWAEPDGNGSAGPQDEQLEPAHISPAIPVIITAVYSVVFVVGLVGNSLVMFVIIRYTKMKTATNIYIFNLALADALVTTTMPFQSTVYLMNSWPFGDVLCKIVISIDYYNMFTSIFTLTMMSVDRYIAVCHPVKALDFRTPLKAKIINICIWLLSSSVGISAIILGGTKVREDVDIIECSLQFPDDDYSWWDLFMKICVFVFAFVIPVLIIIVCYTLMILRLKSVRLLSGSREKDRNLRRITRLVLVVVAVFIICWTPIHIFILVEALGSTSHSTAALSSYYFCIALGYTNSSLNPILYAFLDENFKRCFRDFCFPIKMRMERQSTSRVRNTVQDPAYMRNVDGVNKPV
Sequence of Mu-type opioid receptor (P33535 whole entry): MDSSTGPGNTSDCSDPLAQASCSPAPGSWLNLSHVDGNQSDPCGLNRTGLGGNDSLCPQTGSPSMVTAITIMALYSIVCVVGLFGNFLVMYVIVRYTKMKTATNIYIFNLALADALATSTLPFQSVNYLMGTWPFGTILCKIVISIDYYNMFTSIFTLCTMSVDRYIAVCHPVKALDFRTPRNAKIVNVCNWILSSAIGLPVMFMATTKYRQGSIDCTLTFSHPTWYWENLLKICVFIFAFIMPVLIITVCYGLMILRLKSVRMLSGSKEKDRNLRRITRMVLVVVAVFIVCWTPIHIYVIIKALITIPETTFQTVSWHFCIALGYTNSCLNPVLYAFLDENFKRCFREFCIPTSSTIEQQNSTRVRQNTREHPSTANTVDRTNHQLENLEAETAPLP
Sequence of Delta-type opioid receptor (P33533 whole entry): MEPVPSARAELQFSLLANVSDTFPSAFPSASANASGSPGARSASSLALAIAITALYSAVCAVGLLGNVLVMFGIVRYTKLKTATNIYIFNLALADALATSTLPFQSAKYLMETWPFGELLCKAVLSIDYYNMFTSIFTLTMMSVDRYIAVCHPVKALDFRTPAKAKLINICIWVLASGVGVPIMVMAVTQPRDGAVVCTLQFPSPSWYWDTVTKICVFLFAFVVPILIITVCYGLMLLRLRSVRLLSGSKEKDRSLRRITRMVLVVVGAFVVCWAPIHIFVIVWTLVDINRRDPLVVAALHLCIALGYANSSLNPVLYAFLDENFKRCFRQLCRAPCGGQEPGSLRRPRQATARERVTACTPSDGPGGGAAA

As for `CCOC(=O)[C@]1(c2cccc(O)c2)CCCN(CC2CC2)C1`, the Kd at Mu-type opioid receptor was 8 nM; in experiment [1] it was 120 nM; in experiment [2], 260 nM. This compound also gave an ED50 with Mus musculus [3] of 68 µmol/kg. The AD50 in the experiment on Mus musculus [4] came out at 19 µM/kg.

As to `CCOC(=O)[C@]1(c2cccc(O)c2)CCCN(C)[C@H]1C`, the equilibrium dissociation constant (Kd) at Mu-type opioid receptor stood at 178 nM; in experiment [1], 1900 nM; in experiment [2], 910 nM. This compound showed an ED50 with Mus musculus [3] of more than 510 µmol/kg. The same compound came in with an AD50 with Mus musculus [4] of 14 µM/kg.

Take `C=CCN1CCC[C@](C(=O)OCC)(c2cccc(O)c2)[C@@H]1C`: the Kd at Mu-type opioid receptor came to 310 nM; in experiment [1], 830 nM; in experiment [2], 770 nM. Also, the ED50 in the experiment with Mus musculus [3] is more than 118 µmol/kg. The compound also registered an AD50 in the experiment on Mus musculus [4] of 112 µM/kg.

Consider `CCOC(=O)[C@]1(c2cccc(O)c2)CCCN(CC2CC2)[C@H]1C`, for which the dissociation constant (Kd) at Mu-type opioid receptor was 154 nM; in experiment [1] it was 830 nM; in experiment [2] it was 625 nM. Further, in the experiment with Mus musculus [3], the ED50 was more than 452 µmol/kg. The AD50 in the experiment with Mus musculus [4] amounted to 75 µM/kg.

As to `CCOC(=O)[C@]1(c2cccc(O)c2)CCCN(CCc2ccccc2)[C@H]1C`, the Kd was 380 nM on Mu-type opioid receptor, 2600 nM in experiment [1] and 170 nM in experiment [2]. The compound also gave an ED50 in the experiment with Mus musculus [3] of more than 198 µmol/kg. In the experiment with Mus musculus [4], this compound had an AD50 of more than 198 µM/kg.

As for `CCOC(=O)[C@]1(c2cccc(O)c2)CCCN(C)C1`, the Kd at Mu-type opioid receptor was 36 nM; in experiment [1], 2200 nM; in experiment [2], 4000 nM. For the same compound, the ED50 in the experiment with Mus musculus [3] is more than 290 µmol/kg. The AD50 in the experiment with Mus musculus [4] is 24 µM/kg.

Take `C=CCN1CCC[C@](C(=O)OCC)(c2cccc(O)c2)C1`: the figures for the Kd (at Mu-type opioid receptor; in experiment [1]; in experiment [2]) were 26 nM, 450 nM and 715 nM, respectively. Moreover, in the experiment on Mus musculus [3], the ED50 was more than 229 µmol/kg. The AD50 in the experiment on Mus musculus [4] is more than 192 µM/kg.

With `CCOC(=O)C1(c2ccccc2)CCN(C)CC1` [MEPERIDINE], in the experiment with Mus musculus [5], the AD50 result is “inactive”. Besides, in the experiment with Mus musculus [3], the 50% effect level (ED50) was put at a dose of 25 µmol/kg.

In turn, `C=CCN1CC[C@]23c4c5ccc(O)c4O[C@H]2[C@@H](O)C=C[C@H]3[C@H]1C5` [NALORPHINE] displayed an ED50 in the experiment with Mus musculus [3] of 828 µmol/kg. In addition, the AD50 with Mus musculus [4] worked out at 2 µM/kg.

The values are drawn from ChEMBL document CHEMBL1123989, “Effects of addition of a 2-methyl group to ethyl nipecotates (beta-meperidines) on receptor affinities and opiate agonist/antagonist activities” (J Med Chem, 1988).
